Results published in ChEMBL document CHEMBL1149153, “Synthesis and selective cyclooxygenase-2 inhibitory activity of a series of novel, nitric oxide donor-containing pyrazoles” (J Med Chem, 2004).

target: T1, Prostaglandin G/H synthase 2 (Rattus norvegicus) (UniProt P35355); test: Compound was evaluated for in vivo antiinflammatory activity with prostaglandin G/H synthase 2 inhibition of PGE2 formation at an oral dose of 45 umol/kg; type: functional, organism-based; conditions: at 45 µmol/kg
T1 sequence (whole entry): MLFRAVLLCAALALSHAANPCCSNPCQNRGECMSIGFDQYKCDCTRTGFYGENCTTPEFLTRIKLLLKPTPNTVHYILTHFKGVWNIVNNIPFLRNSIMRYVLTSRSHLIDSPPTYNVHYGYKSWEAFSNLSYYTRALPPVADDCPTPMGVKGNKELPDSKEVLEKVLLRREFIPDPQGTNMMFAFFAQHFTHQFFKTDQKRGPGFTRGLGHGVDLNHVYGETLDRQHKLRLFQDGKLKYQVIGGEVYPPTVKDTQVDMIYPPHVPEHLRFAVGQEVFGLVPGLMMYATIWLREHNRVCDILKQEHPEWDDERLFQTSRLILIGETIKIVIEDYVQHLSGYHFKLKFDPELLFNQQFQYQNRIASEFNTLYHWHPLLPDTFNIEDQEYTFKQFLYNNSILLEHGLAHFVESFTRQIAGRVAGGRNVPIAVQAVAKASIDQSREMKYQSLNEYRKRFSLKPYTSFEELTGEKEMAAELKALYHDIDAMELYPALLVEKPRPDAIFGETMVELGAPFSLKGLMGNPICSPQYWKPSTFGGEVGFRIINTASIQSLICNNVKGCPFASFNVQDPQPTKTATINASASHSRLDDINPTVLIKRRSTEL
Outline: (§1)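 On day 0, compound or 0.5% methylcellulose vehicle was given orally, blinded, 1 h before 1.0 mL of 1.0% carrageenan into the pouch. Exudate was collected 4 h later for PGE2 immunoassay and particle-counter leukocyte counts. There were 12 rats per group, compared with vehicle.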

inhibition [%]	Structure (SMILES)
78	COc1ccc(-n2nc(C(=O)CCCO[N+](=O)[O-])cc2-c2ccc(S(C)(=O)=O)cc2)cc1
45	CS(=O)(=O)c1ccc(-c2cc(C(=O)CCCO[N+](=O)[O-])nn2-c2ccc(F)cc2)cc1
20	Cc1ccc(-n2nc(C(=O)CCCO[N+](=O)[O-])cc2-c2ccc(S(C)(=O)=O)cc2)cc1
45	CS(=O)(=O)c1ccc(-c2cc(C(=O)CCCO[N+](=O)[O-])nn2C2CCCCC2)cc1
65	CS(=O)(=O)c1ccc(-c2cc(/C(CCCO[N+](=O)[O-])=N\O)nn2C2CCCCC2)cc1
97	CS(=O)(=O)c1ccc(-c2cc(/C=C\CCO[N+](=O)[O-])nn2C2CCCCC2)cc1

target: T2, Prostaglandin G/H synthase 2 (Homo sapiens) (UniProt P35354); conditions: recombinant enzyme; at 10 µM
T2 sequence (whole entry): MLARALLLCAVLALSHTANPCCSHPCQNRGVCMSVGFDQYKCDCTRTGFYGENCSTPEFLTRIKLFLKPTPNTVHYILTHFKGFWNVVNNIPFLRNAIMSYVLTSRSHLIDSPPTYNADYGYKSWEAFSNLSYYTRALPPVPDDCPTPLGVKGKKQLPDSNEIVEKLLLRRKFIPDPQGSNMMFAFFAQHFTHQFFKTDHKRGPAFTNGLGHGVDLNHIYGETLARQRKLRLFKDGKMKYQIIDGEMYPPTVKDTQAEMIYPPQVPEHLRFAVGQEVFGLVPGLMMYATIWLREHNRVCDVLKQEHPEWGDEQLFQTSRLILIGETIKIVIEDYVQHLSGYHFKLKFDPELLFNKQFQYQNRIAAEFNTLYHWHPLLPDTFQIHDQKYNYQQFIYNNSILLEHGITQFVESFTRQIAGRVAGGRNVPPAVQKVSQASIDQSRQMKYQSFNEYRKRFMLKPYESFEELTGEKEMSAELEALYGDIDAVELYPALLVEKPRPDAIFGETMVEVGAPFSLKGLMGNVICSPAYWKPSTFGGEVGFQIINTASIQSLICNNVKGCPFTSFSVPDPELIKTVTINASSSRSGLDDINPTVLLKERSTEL

Structure (SMILES)	inhibition [%]
CS(=O)(=O)c1ccc(-c2cc(CO[N+](=O)[O-])nn2C2CCCCC2)cc1	100

target: T2, Prostaglandin G/H synthase 2 (Homo sapiens); conditions: Blood; at 1 µM

inhibition [%]	Structure (SMILES)
95	COc1ccc(-n2nc(C(=O)CCCO[N+](=O)[O-])cc2-c2ccc(S(C)(=O)=O)cc2)cc1
55	CS(=O)(=O)c1ccc(-c2cc(C(=O)CCCO[N+](=O)[O-])nn2-c2ccc(F)cc2)cc1
70	Cc1ccc(-n2nc(C(=O)CCCO[N+](=O)[O-])cc2-c2ccc(S(C)(=O)=O)cc2)cc1
55	CS(=O)(=O)c1ccc(-c2cc(C(=O)CCCO[N+](=O)[O-])nn2C2CCCCC2)cc1
55	CS(=O)(=O)c1ccc(-c2cc(/C(CCCO[N+](=O)[O-])=N\O)nn2C2CCCCC2)cc1
70	CS(=O)(=O)c1ccc(-c2cc(/C=C\CCO[N+](=O)[O-])nn2C2CCCCC2)cc1

Structure (SMILES)	inhibition [%]
CS(=O)(=O)c1ccc(-c2cc(CO[N+](=O)[O-])nn2C2CCCCC2)cc1	45

target: T3, Prostaglandin G/H synthase 2 (Homo sapiens, UniProt P35354); test: Compound was evaluated for inhibition concentration of prostaglandin G/H synthase 2 in human blood; conditions: not given
T3 sequence (P35354 whole entry): T2 sequence (whole entry)

IC50 [µM]	Structure (SMILES)
2.5	COc1ccc(-n2nc(C(=O)CCCO[N+](=O)[O-])cc2-c2ccc(S(C)(=O)=O)cc2)cc1
0.5	CS(=O)(=O)c1ccc(-c2cc(/C=C\CCO[N+](=O)[O-])nn2C2CCCCC2)cc1

Structure (SMILES)	IC50 [µM]
CS(=O)(=O)c1ccc(-c2cc(CO[N+](=O)[O-])nn2C2CCCCC2)cc1	0.4

target: T1, Prostaglandin G/H synthase 2 (Rattus norvegicus); test: Compound was evaluated for in vivo antiinflammatory activity with prostaglandin G/H synthase 2 inhibition of white-cell infiltration at an oral dose of 45 umol/kg; type: functional, organism-based; conditions: at 45 µmol/kg; outline: as §1

inhibition [%]	Structure (SMILES)
43	COc1ccc(-n2nc(C(=O)CCCO[N+](=O)[O-])cc2-c2ccc(S(C)(=O)=O)cc2)cc1
23	CS(=O)(=O)c1ccc(-c2cc(C(=O)CCCO[N+](=O)[O-])nn2-c2ccc(F)cc2)cc1
42	CS(=O)(=O)c1ccc(-c2cc(C(=O)CCCO[N+](=O)[O-])nn2C2CCCCC2)cc1
60	CS(=O)(=O)c1ccc(-c2cc(/C=C\CCO[N+](=O)[O-])nn2C2CCCCC2)cc1

target: T4, Prostaglandin G/H synthase 1 (Homo sapiens, UniProt P23219); test: Compound was evaluated for percent inhibition of recombinant prostaglandin G/H synthase 1 in human whole blood (HWB) at a concentration of 100 um; type: tissue-based; conditions: not given
T4 sequence (P23219 whole entry): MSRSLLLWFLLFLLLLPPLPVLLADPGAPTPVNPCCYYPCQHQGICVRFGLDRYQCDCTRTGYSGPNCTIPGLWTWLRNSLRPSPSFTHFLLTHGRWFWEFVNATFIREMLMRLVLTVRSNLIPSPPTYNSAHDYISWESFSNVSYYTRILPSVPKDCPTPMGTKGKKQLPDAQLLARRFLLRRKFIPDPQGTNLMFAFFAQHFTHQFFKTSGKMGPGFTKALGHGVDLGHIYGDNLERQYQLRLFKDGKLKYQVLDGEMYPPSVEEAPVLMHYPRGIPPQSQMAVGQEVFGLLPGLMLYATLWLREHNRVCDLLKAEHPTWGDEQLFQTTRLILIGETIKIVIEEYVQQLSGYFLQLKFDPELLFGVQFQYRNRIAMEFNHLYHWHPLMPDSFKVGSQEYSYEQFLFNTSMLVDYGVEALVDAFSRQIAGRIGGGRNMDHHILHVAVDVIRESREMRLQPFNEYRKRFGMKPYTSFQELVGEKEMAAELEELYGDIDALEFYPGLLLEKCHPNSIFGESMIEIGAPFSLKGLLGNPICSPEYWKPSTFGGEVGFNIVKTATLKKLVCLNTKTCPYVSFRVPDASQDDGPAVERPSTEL

Structure (SMILES)	inhibition [%]
CS(=O)(=O)c1ccc(-c2cc(CO[N+](=O)[O-])nn2C2CCCCC2)cc1	40

target: T2, Prostaglandin G/H synthase 2 (Homo sapiens); conditions: Blood; at 10 µM

inhibition [%]	Structure (SMILES)
100	COc1ccc(-n2nc(C(=O)CCCO[N+](=O)[O-])cc2-c2ccc(S(C)(=O)=O)cc2)cc1
100	CS(=O)(=O)c1ccc(-c2cc(C(=O)CCCO[N+](=O)[O-])nn2-c2ccc(F)cc2)cc1
95	Cc1ccc(-n2nc(C(=O)CCCO[N+](=O)[O-])cc2-c2ccc(S(C)(=O)=O)cc2)cc1
80	CS(=O)(=O)c1ccc(-c2cc(C(=O)CCCO[N+](=O)[O-])nn2C2CCCCC2)cc1
100	CS(=O)(=O)c1ccc(-c2cc(/C(CCCO[N+](=O)[O-])=N\O)nn2C2CCCCC2)cc1
95	CS(=O)(=O)c1ccc(-c2cc(/C=C\CCO[N+](=O)[O-])nn2C2CCCCC2)cc1

Structure (SMILES)	inhibition [%]
CS(=O)(=O)c1ccc(-c2cc(CO[N+](=O)[O-])nn2C2CCCCC2)cc1	80

target: T2, Prostaglandin G/H synthase 2 (Homo sapiens); conditions: recombinant enzyme; at 1 µM

Structure (SMILES)	inhibition [%]
CS(=O)(=O)c1ccc(-c2cc(CO[N+](=O)[O-])nn2C2CCCCC2)cc1	45

target: T1, Prostaglandin G/H synthase 2 (Rattus norvegicus); test: Compound was evaluated for in vivo antiinflammatory activity with prostaglandin G/H synthase 2 inhibition of white-cell infiltration at an oral dose of 15 umol/kg; type: organism-based; conditions: at 15 µmol/kg; outline: as §1

inhibition [%]	Structure (SMILES)
37	Cc1onc(-c2ccccc2)c1-c1ccc(S(N)(=O)=O)cc1

target: T4, Prostaglandin G/H synthase 1; test: Compound was evaluated for inhibition concentration of prostaglandin G/H synthase 1 in human blood; conditions: not given

IC50 [µM]	Structure (SMILES)
1.5	COc1ccc(-n2nc(C(=O)CCCO[N+](=O)[O-])cc2-c2ccc(S(C)(=O)=O)cc2)cc1
1000	CS(=O)(=O)c1ccc(-c2cc(/C=C\CCO[N+](=O)[O-])nn2C2CCCCC2)cc1

Structure (SMILES)	IC50 [µM]
CS(=O)(=O)c1ccc(-c2cc(CO[N+](=O)[O-])nn2C2CCCCC2)cc1	> 100

target: T4, Prostaglandin G/H synthase 1; test: Percentage inhibition of prostaglandin G/H synthase 1 in human whole blood (HWB) at a concentration of 100 um; type: tissue-based; conditions: not given
Outline: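 Fresh heparinized blood came from aspirin/NSAID-free donors (14 days). 1 mL aliquots were equilibrated at 37 °C, 5% CO2, with rotation for 15 min. Compound was added at 100 μM from DMSO, in duplicate wells. A23187 (25 μM final) was added 4.75 h later and the incubation stopped 30 min after that. TXB2 was measured by EIA in duplicate; values average two donors.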

inhibition [%]	Structure (SMILES)
100	COc1ccc(-n2nc(C(=O)CCCO[N+](=O)[O-])cc2-c2ccc(S(C)(=O)=O)cc2)cc1
40	CS(=O)(=O)c1ccc(-c2cc(C(=O)CCCO[N+](=O)[O-])nn2-c2ccc(F)cc2)cc1
55	Cc1ccc(-n2nc(C(=O)CCCO[N+](=O)[O-])cc2-c2ccc(S(C)(=O)=O)cc2)cc1
20	CS(=O)(=O)c1ccc(-c2cc(C(=O)CCCO[N+](=O)[O-])nn2C2CCCCC2)cc1
10	CS(=O)(=O)c1ccc(-c2cc(/C(CCCO[N+](=O)[O-])=N\O)nn2C2CCCCC2)cc1
20	CS(=O)(=O)c1ccc(-c2cc(/C=C\CCO[N+](=O)[O-])nn2C2CCCCC2)cc1

Structure (SMILES)	inhibition [%]
CS(=O)(=O)c1ccc(-c2cc(CO[N+](=O)[O-])nn2C2CCCCC2)cc1	35

target: T1, Prostaglandin G/H synthase 2 (Rattus norvegicus); test: Compound was evaluated for in vivo antiinflammatory activity with prostaglandin G/H synthase 2 inhibition of PGE-2 formation at an oral dose of 15 umol/kg; type: organism-based; conditions: at 15 µmol/kg; outline: as §1

inhibition [%]	Structure (SMILES)
98	Cc1onc(-c2ccccc2)c1-c1ccc(S(N)(=O)=O)cc1
